Results taken from ChEMBL document CHEMBL4052582, “A Versatile Method to Determine the Cellular Bioavailability of Small-Molecule Inhibitors” (J Med Chem, 2017).

How the values were obtained:
[1] = Drug uptake in human MDA-MB-231 cells assessed as cell bound drug level per million cells at 2 uM in presence of 5% FBS after 6 hrs at 4 degC by HPLC-MS analysis; format: ADME, cell-based; conditions: mda-mb-231, 6 h
Summary of the method: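 Confluent (~70%) MDA-MB-231 cells given inhibitor in 5 mL cold DMEM with 0.02% DMSO (10% FBS for BRD-targeting inhibitors, 5% FBS for β-catenin/BCL9 inhibitors), held at 4 °C for 6 h; then washed, extracted overnight at 4 °C in MeCN/MeOH 1:1, HPLC quantified; triplicate, mean ± SD divided by solvent extraction efficiency.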

[2] = Drug uptake in human MDA-MB-231 cells assessed as non specific binding with culture plate at 2 uM in presence of 5% FBS after 6 hrs at 4 degC by HPLC-MS analysis; format: ADME, cell-based; conditions: mda-mb-231, 6 h

Compound	Drug uptake [1] [nmol]	Drug uptake [2] [%]
O=C(Nc1ccc(OCCO)c(-c2ccc(F)cc2)c1)c1ccc(OCCO)c(-c2ccc(F)c(F)c2)c1	1	8.6
CCOC(=O)CCCn1c2ccccc2c2nc3nonc3nc21	0.1	3.9
Cc1ccc(NC(=O)c2ccc(C)c(-c3ccc(F)c(F)c3)c2)cc1-c1ccc(F)cc1	0.3	16
O=C(O)CCCn1c2ccccc2c2nc3nonc3nc21	0	0.49
